Here are results for four compounds from ChEMBL document CHEMBL2151038, “Synthesis, characterization and biological evaluation of some novel 2,4-thiazolidinediones as potential cytotoxic, antimicrobial and antihyperglycemic agents” (Bioorg Med Chem Lett, 2012).

In general, MIC refers to the smallest concentration in the dilution series that meets the test's criterion for growth inhibition.

Converted amounts (≈) assume the structure as drawn.

The test system of data set [1] is Rattus norvegicus. The data set is described as follows: Antihyperglycemic activity in streptozotocin-induced type 2 diabetic Wistar albino rat assessed as reduction in plasma glucose level at 10 mg/kg, po by glucometer. The data set is classed as functional. The method, boiled down: (§1)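 Wistar albino rats of either sex, 150–200 g, fasted 16 h. Diabetes induced by nicotinamide 150 mg/kg, then STZ 65 mg/kg in citrate buffer pH 4.5. Glucose confirmed after 48 h. Groups of six. Oral dosing as 0.25% sodium CMC suspension at 10, 30 or 50 mg/kg. Rosiglitazone was the reference. Retro-orbital plasma glucose measured by glucometer before dosing and at 1, 2, 4, 6, 8, 12 and 24 h. Results as mean ± SEM, compared by ANOVA, t-test and Dunnett's test.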

For a further data set, the system named is Penicillium chrysogenum. The data set is described as follows: Antifungal activity against Penicillium chrysogenum NCIM 738 after 48 hrs by NCCLS agar well diffusion method. The data set is classed as functional. Conditions: NCIM 738, 48 h. The method, boiled down: (§2)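 Spore suspensions in sterile distilled water adjusted to 10⁶ CFU/mL, 0.1 mL spread on potato-dextrose agar. 6 mm wells received 0.1 mL compound in 1% DMSO (final 16–512 µg/mL). Controls: 1% DMSO and ketoconazole (16 µg/mL). Triplicate plates, 48 h at 28 ± 0.2 °C. MIC = lowest concentration completely inhibiting growth.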
On the technique in general: In agar diffusion tests the substance spreads into inoculated agar from a disc or well.

Another data set deals with Candida albicans. Nature of the data set: Antifungal activity against Candida albicans NCIM 3102 after 48 hrs by NCCLS agar well diffusion method. The class given is functional. Conditions: NCIM 3102, 48 h. The method, boiled down:
as §2

A further data set deals with Pseudomonas aeruginosa. The data set is described as follows: Antibacterial activity against Pseudomonas aeruginosa NCIM 2036 after 24 hrs by NCCLS agar well diffusion method. The data set is classed as functional. Conditions: NCIM 2036, 24 h. The essentials:
(§3)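 Nutrient agar seeded with 0.1 mL bacterial suspension (10⁵ CFU/mL in 0.85% saline). 6 mm wells filled with 0.1 mL compound. Plates in triplicate, 37 ± 0.5 °C for 24 h. MIC = lowest concentration giving complete growth inhibition.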

Data set [2] concerns Rattus norvegicus. The data set is described as follows: Antihyperglycemic activity in streptozotocin-induced type 2 diabetic Wistar albino rat assessed as reduction in plasma glucose level at 50 mg/kg, po by glucometer. The data set is classed as functional. The method, boiled down: as §1
The next data set relates to Bacillus subtilis. Nature of the data set: Antibacterial activity against Bacillus subtilis NCIM 2063 after 24 hrs by NCCLS agar well diffusion method. The data set is classed as functional. Conditions: NCIM 2063, 24 h. The method, boiled down: as §3
The next data set has as its system Bacillus pumilus. Nature of the data set: Antibacterial activity against Bacillus pumilus NCIM 2327 after 24 hrs by NCCLS agar well diffusion method. The data set is classed as functional. Conditions: NCIM 2327, 24 h. The essentials:
as §3

Data set [3] has as its system Rattus norvegicus. The data set is described as follows: Antihyperglycemic activity in po dosed streptozotocin-induced type 2 diabetic Wistar albino rat assessed as reduction in plasma glucose level by glucometer. The class given is functional, organism-based. The essentials:
as §1

The test system of the next data set is Staphylococcus aureus. The data set is described as follows: Antibacterial activity against Staphylococcus aureus NCIM 2079 after 24 hrs by NCCLS agar well diffusion method. The data set is classed as functional. Conditions: NCIM 2079, 24 h. The essentials: as §3
A further data set has as its system Aspergillus niger. The data set is described as follows: Antifungal activity against Aspergillus niger NCIM 548 after 48 hrs by NCCLS agar well diffusion method. The class given is functional. Conditions: NCIM 548, 48 h. The essentials:
as §2

The next data set has as its system Aspergillus oryzae. The data set is described as follows: Antifungal activity against Aspergillus oryzae NCIM 643 after 48 hrs by NCCLS agar well diffusion method. The class given is functional. Conditions: NCIM 643, 48 h. The method, boiled down:
as §2

A short description of data set [4]: Toxicity in mouse assessed as changes in vital functions. The class given is organism-based. Conditions: in vivo.
The subject of data set [5] is Rattus norvegicus. The data set is described as follows: Antihyperglycemic activity in streptozotocin-induced type 2 diabetic Wistar albino rat assessed as reduction in plasma glucose level at 30 mg/kg, po by glucometer. The class given is functional. The essentials:
as §1

The test system of another data set is Micrococcus luteus. Nature of the data set: Antibacterial activity against Micrococcus luteus NCIM 2155 after 24 hrs by NCCLS agar well diffusion method. The class given is functional. Conditions: NCIM 2155, 24 h. The method, boiled down:
as §3

In the next data set the test system is Escherichia coli. The data set is described as follows: Antibacterial activity against Escherichia coli NCIM 2065 after 24 hrs by NCCLS agar well diffusion method. Conditions: NCIM 2065, 24 h. The class given is functional. The method, boiled down:
as §3

The next data set deals with Artemia salina. Nature of the data set: Cytotoxicity in brine shrimps larvae assessed as mortality after 24 hrs. The data set is classed as functional. Conditions: read-out: ED50 (the source's name). The essentials:
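Artemia salina nauplii hatched 38 h under constant aeration in sterile brine (sea salt 38 g/L, pH 8.5 with 1 N NaOH). Ten nauplii per vial were exposed to a range of compound concentrations at 37 °C for 24 h under incandescent light, alongside vehicle-treated controls. Survivors were counted, % lethality was taken from mean survivors versus control, and ED50 came from probit analysis.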

For a further data set, the system named is Proteus vulgaris. Nature of the data set: Antibacterial activity against Proteus vulgaris NCIM 2813 after 24 hrs by NCCLS agar well diffusion method. The class given is functional. Conditions: NCIM 2813, 24 h. The method, boiled down:
as §3

The test system of a further data set is Klebsiella pneumoniae. The data set is described as follows: Antibacterial activity against Klebsiella pneumoniae NCIM 5082 after 24 hrs by NCCLS agar well diffusion method. Conditions: NCIM 5082, 24 h. The data set is classed as functional. The method, boiled down: as §3

Regarding `COc1cccc(C(=O)/C=C/c2ccc(/C=C3\SC(=O)NC3=O)cc2)c1`, the Activity in the data set with Rattus norvegicus [1] is 16.41 mg/dL; in the data set on Rattus norvegicus [2], 34.61 mg/dL; in the data set on Rattus norvegicus [3], “Dose-dependent effect”; with Rattus norvegicus [5], 28.73 mg/dL. The minimal inhibitory concentration (MIC) in the data set on Penicillium chrysogenum came to 256 µg/mL (≈ 701 µM); in the data set on Candida albicans, 128 µg/mL (≈ 350 µM); with Pseudomonas aeruginosa it was 128 µg/mL (≈ 350 µM); with Bacillus subtilis, 128 µg/mL (≈ 350 µM); against Bacillus pumilus, 128 µg/mL (≈ 350 µM); in the data set on Staphylococcus aureus, 128 µg/mL (≈ 350 µM). The MIC in the data set on Aspergillus niger was determined as 64 µg/mL (≈ 175 µM); with Aspergillus oryzae, 256 µg/mL (≈ 701 µM); against Micrococcus luteus, 256 µg/mL (≈ 701 µM); with Escherichia coli, 128 µg/mL (≈ 350 µM); in the data set with Proteus vulgaris it was 256 µg/mL (≈ 701 µM); in the data set with Klebsiella pneumoniae, 128 µg/mL (≈ 350 µM). In addition, the MTD in data set [4] worked out at 2000 mg/kg. Moreover, the EC50 in the data set with Artemia salina amounted to 18.7 µg/mL (≈ 51.2 µM).

In the case of `Cc1cccc(C(=O)/C=C/c2ccc(/C=C3\SC(=O)NC3=O)cc2)c1O`, the Activity in the data set on Rattus norvegicus [1] was 36.76 mg/dL; in the data set on Rattus norvegicus [2] it was 49.99 mg/dL; in the data set with Rattus norvegicus [3], “Dose-dependent effect”; in the data set with Rattus norvegicus [5] it was 43.14 mg/dL. The minimal inhibitory concentration (MIC) against Penicillium chrysogenum worked out at 256 µg/mL (≈ 701 µM); in the data set with Candida albicans, 64 µg/mL (≈ 175 µM); in the data set on Pseudomonas aeruginosa it was 64 µg/mL (≈ 175 µM); with Bacillus subtilis, 64 µg/mL (≈ 175 µM); with Bacillus pumilus, 128 µg/mL (≈ 350 µM); against Staphylococcus aureus, 128 µg/mL (≈ 350 µM). Besides, the MIC in the data set with Aspergillus niger is 128 µg/mL (≈ 350 µM); in the data set with Aspergillus oryzae, 128 µg/mL (≈ 350 µM); against Micrococcus luteus it was 512 µg/mL (≈ 1400 µM); against Escherichia coli, 64 µg/mL (≈ 175 µM); with Proteus vulgaris it was 32 µg/mL (≈ 87.6 µM); against Klebsiella pneumoniae, 64 µg/mL (≈ 175 µM). Moreover, the MTD in data set [4] worked out at 2000 mg/kg. For the same compound, the EC50 in the data set with Artemia salina turned out to be 33.1 µg/mL (≈ 90.6 µM).

As for `COc1ccc(C(=O)/C=C/c2ccc(/C=C3\SC(=O)NC3=O)cc2)cc1`, the Activity in the data set on Rattus norvegicus [1] is 33.88 mg/dL; in the data set with Rattus norvegicus [2], 48.71 mg/dL; in the data set with Rattus norvegicus [3], “Dose-dependent effect”; in the data set with Rattus norvegicus [5], 37.04 mg/dL. Moreover, the minimum inhibitory concentration (MIC) in the data set with Penicillium chrysogenum came out at 128 µg/mL (≈ 350 µM); in the data set with Candida albicans it was 128 µg/mL (≈ 350 µM); against Pseudomonas aeruginosa, 64 µg/mL (≈ 175 µM); in the data set on Bacillus subtilis, 64 µg/mL (≈ 175 µM); in the data set on Bacillus pumilus it was 64 µg/mL (≈ 175 µM); against Staphylococcus aureus, 32 µg/mL (≈ 87.6 µM). The minimum inhibitory concentration (MIC) was determined as 128 µg/mL (≈ 350 µM) in the data set on Aspergillus niger; 128 µg/mL (≈ 350 µM) in the data set with Aspergillus oryzae; 64 µg/mL (≈ 175 µM) with Micrococcus luteus; 32 µg/mL (≈ 87.6 µM) against Escherichia coli; 64 µg/mL (≈ 175 µM) in the data set with Proteus vulgaris; 64 µg/mL (≈ 175 µM) in the data set with Klebsiella pneumoniae. Further, the MTD in [4] is 2000 mg/kg. Besides, the EC50 in the data set with Artemia salina came out at 16.2 µg/mL (≈ 44.4 µM).

For `O=C1NC(=O)/C(=C/c2ccc(/C=C/C(=O)c3ccc(Cl)cc3)cc2)S1`, the Activity with Rattus norvegicus [1] was 26.74 mg/dL; in the data set with Rattus norvegicus [2] it was 36.17 mg/dL; in the data set with Rattus norvegicus [3], “Dose-dependent effect”; with Rattus norvegicus [5], 32.38 mg/dL. For the same compound, the MIC came out at 64 µg/mL (≈ 173 µM) in the data set with Penicillium chrysogenum; 64 µg/mL (≈ 173 µM) with Candida albicans; 32 µg/mL (≈ 86.5 µM) against Pseudomonas aeruginosa; 32 µg/mL (≈ 86.5 µM) in the data set on Bacillus subtilis; 16 µg/mL (≈ 43.3 µM) in the data set on Bacillus pumilus; 32 µg/mL (≈ 86.5 µM) in the data set with Staphylococcus aureus. The minimum inhibitory concentration (MIC) in the data set on Aspergillus niger came to 64 µg/mL (≈ 173 µM); against Aspergillus oryzae, 64 µg/mL (≈ 173 µM); against Micrococcus luteus, 64 µg/mL (≈ 173 µM); in the data set with Escherichia coli it was 32 µg/mL (≈ 86.5 µM); with Proteus vulgaris, 32 µg/mL (≈ 86.5 µM); in the data set on Klebsiella pneumoniae, 16 µg/mL (≈ 43.3 µM). Also, the MTD in data set [4] came to 2000 mg/kg. The EC50 in the data set on Artemia salina was determined as 12.1 µg/mL (≈ 32.6 µM).
